pEC50: −log10 of the molar value.
Experiments:
[1] = target: Glucagon-like peptide 1 receptor (Homo sapiens, UniProt P43220); test: Agonist activity at human GLP-1 receptor expressed in HEK293 cells assessed as cAMP accumulation after 30 mins by HTRF assay; format: functional, cell-based
Glucagon receptor = Glucagon receptor (Homo sapiens, UniProt P47871); test: Agonist activity at human glucagon receptor expressed in HEK293 cells assessed as cAMP accumulation after 30 mins by HTRF assay; format: functional, cell-based
[2] = Cmax in C57/BL6 mouse at 1 mg/kg, sc by LC-MS/MS analysis; format: ADME, organism-based; design: dose 1 mg/kg, route subcutaneous; details: in vivo
How it was run: (§1)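 Female C57/Bl6 mice given single 1 mg/kg sc dose; animals sacrificed and blood collected at 0.083, 0.25, 1, 2, 4, 8, 16 and 24 h. Plasma analysed by LC-MS/MS after protein precipitation; parameters from mean plasma concentrations by noncompartmental analysis.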

[3] = Tmax in C57/BL6 mouse at 1 mg/kg, sc by LC-MS/MS analysis; format: ADME, organism-based; details: in vivo; how it was run: as §1
[4] = AUC in C57/BL6 mouse at 1 mg/kg, sc by LC-MS/MS analysis; format: ADME, organism-based; details: in vivo; how it was run: as §1
[5] = Half life in C57/BL6 mouse at 1 mg/kg, sc by LC-MS/MS analysis; format: ADME, organism-based; details: in vivo; how it was run: as §1

Glucagon-like peptide 1 receptor, sequence (P43220 whole entry): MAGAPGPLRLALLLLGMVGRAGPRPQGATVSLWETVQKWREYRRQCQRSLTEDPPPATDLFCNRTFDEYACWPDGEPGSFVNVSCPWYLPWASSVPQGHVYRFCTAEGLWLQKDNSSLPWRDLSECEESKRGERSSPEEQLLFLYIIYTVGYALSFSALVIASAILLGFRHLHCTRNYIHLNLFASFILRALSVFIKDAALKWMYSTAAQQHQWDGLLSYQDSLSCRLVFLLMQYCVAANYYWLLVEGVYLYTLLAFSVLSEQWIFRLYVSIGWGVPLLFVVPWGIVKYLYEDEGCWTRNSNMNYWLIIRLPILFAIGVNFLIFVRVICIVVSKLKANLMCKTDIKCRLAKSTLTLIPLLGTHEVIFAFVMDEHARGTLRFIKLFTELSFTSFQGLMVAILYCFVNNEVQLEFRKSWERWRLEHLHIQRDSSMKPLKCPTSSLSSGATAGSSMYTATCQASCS
Glucagon receptor, sequence (P47871 whole entry): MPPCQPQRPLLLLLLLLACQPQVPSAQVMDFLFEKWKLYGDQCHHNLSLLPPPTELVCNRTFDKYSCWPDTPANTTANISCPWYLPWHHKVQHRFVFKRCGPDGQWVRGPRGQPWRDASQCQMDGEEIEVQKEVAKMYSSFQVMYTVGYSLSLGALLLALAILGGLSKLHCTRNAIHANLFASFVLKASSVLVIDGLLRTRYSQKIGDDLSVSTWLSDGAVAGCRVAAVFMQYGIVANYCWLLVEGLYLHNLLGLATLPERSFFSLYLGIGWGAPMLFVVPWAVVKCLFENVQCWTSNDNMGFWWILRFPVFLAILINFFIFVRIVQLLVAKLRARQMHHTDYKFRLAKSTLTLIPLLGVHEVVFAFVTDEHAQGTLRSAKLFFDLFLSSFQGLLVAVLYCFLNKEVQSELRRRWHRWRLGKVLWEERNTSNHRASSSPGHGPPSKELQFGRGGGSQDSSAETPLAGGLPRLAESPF

| Compound | pEC50 [1] | pEC50 (Glucagon receptor) | Cmax [2] [ng/mL] | Tmax [3] [h] | AUC [4] [ng·h/mL] | half-life [5] [h] |
| --- | --- | --- | --- | --- | --- | --- |
| H-HSQGTFTSDLSKQMDSRRAQDFIEWLKNGGPSSNNIA-NH2 | 10.76 | 10.81 | – | – | – | – |
| CCCCCCCCCCCCCCCC(=O)N[C@@H](CCC(=O)NCCCC[C@H](NC(=O)[C@@H]1CCCN1C(=O)[C@@H]1CCCN1C(=O)[C@@H]1CCCN1C(=O)[C@H](C)NC(=O)CNC(=O)[C@H](CO)NC(=O)[C@H](CO)NC(=O)[C@@H]1CCCN1C(=O)CNC(=O)CNC(=O)[C@H](CC(N)=O)NC(=O)[C@H](CCCCN)NC(=O)[C@H](CC(C)C)NC(=O)[C@H](Cc1c[nH]c2ccccc12)NC(=O)[C@H](CCC(=O)O)NC(=O)[C@@H](NC(=O)[C@H](Cc1ccccc1)NC(=O)[C@H](CC(=O)O)NC(=O)[C@H](CCC(N)=O)NC(=O)[C@H](C)NC(=O)[C@H](CCCNC(=N)N)NC(=O)[C@H](CCCNC(=N)N)NC(=O)[C@H](CO)NC(=O)[C@H](CC(=O)O)NC(=O)[C@H](CCSC)NC(=O)[C@H](CCC(N)=O)NC(=O)[C@H](CCCCN)NC(=O)[C@H](CO)NC(=O)[C@H](CC(C)C)NC(=O)[C@H](CC(=O)O)NC(=O)[C@H](CO)NC(=O)[C@@H](NC(=O)[C@H](Cc1ccccc1)NC(=O)[C@@H](NC(=O)CNC(=O)[C@H](CCC(N)=O)NC(=O)[C@H](CO)NC(=O)[C@@H](N)Cc1cnc[nH]1)[C@@H](C)O)[C@@H](C)O)[C@@H](C)CC)C(N)=O)C(N)=O | 11.24 | 11.20 | – | – | – | – |
| CC[C@H](C)[C@H](NC(=O)[C@H](Cc1ccccc1)NC(=O)[C@H](CC(C)C)NC(=O)[C@H](CCCNC(=N)N)NC(=O)[C@@H](NC(=O)[C@H](CCCNC(=N)N)NC(=O)[C@H](CCCNC(=N)N)NC(=O)[C@H](CO)NC(=O)[C@H](CC(=O)O)NC(=O)[C@H](CCSC)NC(=O)[C@H](CCC(N)=O)NC(=O)[C@H](CCCCN)NC(=O)[C@H](CO)NC(=O)[C@H](CC(C)C)NC(=O)[C@H](CC(=O)O)NC(=O)[C@H](CO)NC(=O)[C@@H](NC(=O)[C@H](Cc1ccccc1)NC(=O)[C@@H](NC(=O)CNC(=O)[C@H](CCC(=O)O)NC(=O)CNC(=O)[C@@H](N)Cc1cnc[nH]1)[C@@H](C)O)[C@@H](C)O)C(C)C)C(=O)N[C@@H](CCC(=O)O)C(=O)N[C@@H](Cc1c[nH]c2ccccc12)C(=O)N[C@@H](CC(C)C)C(=O)N[C@@H](CCCCN)C(=O)N[C@@H](CC(N)=O)C(=O)NCC(=O)NCC(=O)N1CCC[C@H]1C(=O)N[C@@H](CO)C(=O)N[C@@H](CO)C(=O)NCC(=O)N[C@@H](C)C(=O)N1CCC[C@H]1C(=O)N1CCC[C@H]1C(=O)N1CCC[C@H]1C(=O)N[C@@H](CO)C(N)=O | 11.74 | 4.24 | – | – | – | – |
| CC[C@H](C)[C@H](NC(=O)[C@H](Cc1ccccc1)NC(=O)[C@H](CC(C)C)NC(=O)[C@H](CCCNC(=N)N)NC(=O)[C@@H](NC(=O)[C@H](C)NC(=O)[C@H](CCC(=O)O)NC(=O)[C@H](CCC(=O)O)NC(=O)[C@H](CCC(=O)O)NC(=O)[C@H](CCSC)NC(=O)[C@H](CCC(N)=O)NC(=O)[C@H](CCCCN)NC(=O)[C@H](CO)NC(=O)[C@H](CC(C)C)NC(=O)[C@H](CC(=O)O)NC(=O)[C@H](CO)NC(=O)[C@@H](NC(=O)[C@H](Cc1ccccc1)NC(=O)[C@@H](NC(=O)CNC(=O)[C@H](CCC(=O)O)NC(=O)CNC(=O)[C@@H](N)Cc1cnc[nH]1)[C@@H](C)O)[C@@H](C)O)C(C)C)C(=O)N[C@@H](CCC(=O)O)C(=O)N[C@@H](Cc1c[nH]c2ccccc12)C(=O)N[C@@H](CC(C)C)C(=O)N[C@@H](CCSC)C(=O)N[C@@H](CC(N)=O)C(=O)N[C@H](C(=O)N[C@@H](CCCCN)C(=O)N[C@@H](CCCNC(=N)N)C(=O)N[C@@H](CC(N)=O)C(=O)N[C@@H](CCCNC(=N)N)C(=O)NCC(=O)N[C@@H](C)C(=O)N1CCC[C@H]1C(=O)N1CCC[C@H]1C(=O)N1CCC[C@H]1C(=O)N[C@@H](CO)C(N)=O)[C@@H](C)O | 11.92 | < 4.00 | – | – | – | – |
| H-HSQGTFTSDLSKQMDSRRAQDFIEWLKNG-NH2 | 11.09 | 11.72 | – | – | – | – |
| CCCCCCCCCCCCCCCC(=O)N[C@@H](CCC(=O)NCCCC[C@H](NC(=O)[C@H](CO)NC(=O)[C@@H]1CCCN1C(=O)[C@@H]1CCCN1C(=O)[C@@H]1CCCN1C(=O)[C@H](C)NC(=O)CNC(=O)[C@H](CO)NC(=O)[C@H](CO)NC(=O)[C@@H]1CCCN1C(=O)CNC(=O)CNC(=O)[C@H](CC(N)=O)NC(=O)[C@H](CCCCN)NC(=O)[C@H](CC(C)C)NC(=O)[C@H](Cc1c[nH]c2ccccc12)NC(=O)[C@H](CCC(=O)O)NC(=O)[C@@H](NC(=O)[C@H](Cc1ccccc1)NC(=O)[C@H](CC(=O)O)NC(=O)[C@H](CCC(N)=O)NC(=O)[C@H](C)NC(=O)[C@H](CCCNC(=N)N)NC(=O)[C@H](CCCNC(=N)N)NC(=O)[C@H](CO)NC(=O)[C@H](CC(=O)O)NC(=O)[C@H](CCSC)NC(=O)[C@H](CCC(N)=O)NC(=O)[C@H](CCCCN)NC(=O)[C@H](CO)NC(=O)[C@H](CC(C)C)NC(=O)[C@H](CC(=O)O)NC(=O)[C@H](CO)NC(=O)[C@@H](NC(=O)[C@H](Cc1ccccc1)NC(=O)[C@@H](NC(=O)CNC(=O)[C@H](CCC(N)=O)NC(=O)[C@H](CO)NC(=O)[C@@H](N)Cc1cnc[nH]1)[C@@H](C)O)[C@H](C)O)[C@@H](C)CC)C(N)=O)C(N)=O | 11.28 | 11.21 | 3450 | 2 | 17000 | 2.2 |
| H-HSEGTFTSDLSKQMDSRRAQDFIEWLKNGGPSSGAPPPS-NH2 | – | 6.77 | – | – | – | – |
| H-HGEGTFTSDLSKQMDSRRAQDFVEWLKNGGPSSGAPPPS-NH2 | 10.65 | 5.00 | – | – | – | – |
| H-HSQGTFTSDLSKQMDSRRAQDFIEWLKNGGPSS-NH2 | 10.82 | 11.05 | – | – | – | – |
| H-HGEGTFTSDLSKQMDSRRAQDFVQWLKNGGPSSGAPPPS-NH2 | 10.25 | 4.38 | – | – | – | – |
| H-HSQGTFTSDLSKQMEEEAVRLFIEWLMNTKRNRGAPPPS-NH2 | 11.66 | 8.91 | – | – | – | – |

Source: ChEMBL document CHEMBL4049452 (J Med Chem, 2017)
